# Pf Dd2 growth – P. falciparum Dd2 growth inhibitors, primary screen, SYBR Green fluorescence, single dose replicates; AID 1159554, 2015; actives 2.3% (n = 94,000); activity change, % at 10 µM; 72 h; stronger effect = lower value; in the data active = activity change below about -80%; inconclusive = no clear call, values can overlap the other calls
# KDM4C inh – inhibitors of GASC-1 (KDM4C) histone demethylase, primary screen, biochemical, single concentration HTS; inhibition, % at 12.5 µM; actives 0.15% (n = 96,000); GST-KDM4C 2-372, H3K9me3 peptide, LANCE TR-FRET; AID 720574, 2013;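 active = mean replicate inhibition above about 25%, with at least 55% of replicates also reaching it, limit read from the data, passing the limit was not always enough; inconclusive = only one of those two conditions met; inactive = neither condition met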
# Target sequence (Q9H3R0 2-372 limits assumed): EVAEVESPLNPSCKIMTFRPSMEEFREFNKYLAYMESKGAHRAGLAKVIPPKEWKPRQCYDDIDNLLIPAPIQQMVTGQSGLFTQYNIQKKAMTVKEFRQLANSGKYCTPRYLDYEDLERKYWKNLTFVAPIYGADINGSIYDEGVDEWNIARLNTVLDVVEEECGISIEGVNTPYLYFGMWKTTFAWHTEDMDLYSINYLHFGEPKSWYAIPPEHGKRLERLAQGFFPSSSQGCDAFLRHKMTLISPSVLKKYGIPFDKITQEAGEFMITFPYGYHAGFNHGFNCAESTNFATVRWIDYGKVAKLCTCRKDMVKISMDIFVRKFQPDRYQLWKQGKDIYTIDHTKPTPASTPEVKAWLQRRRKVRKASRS
#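 System: N-terminal GST-fused human GASC-1 (KDM4C) fragment, residues 2-372; amount: enzyme final amount 10 nM; incubation: reaction 30 min RT, detection step 1 h RT; medium: HEPES buffer, pH 7.5, plus ascorbate; technique: LANCE TR-FRET, Eu antibody, ULight-streptavidin, EDTA, ex 340 nm, em 618/671 nm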
# T cruzi growth-1 – T. cruzi intracellular proliferation inhibitors, primary screen, cell-based, beta-gal Tulahuen parasites, NIH3T3 host, luminescence. T. cruzi beta-gal in NIH3T3, GalScreen luminescence, 90 h. inhibition, % at 8.34 µM. actives 5.9% (n = 77,000). AID 624255, 2012;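 active = mean inhibition above about 93%, with at least 55% of replicates each passing it, limit read from the data, passing the limit was not always enough; inconclusive = only one of those two conditions holds; inactive = neither condition holds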
# IDH1 mut inh – inhibitors of IDH1 R132H reductase, primary screen, biochemical, plate reader, single point; diaphorase/resazurin fluorescence, 60 min; Isocitrate dehydrogenase [NADP] cytoplasmic (Homo sapiens), O75874; actives 0.18% (n = 70,000); AID 624101, 2012; inhibition, % at 10 µM; in the data active = inhibition above about 34%; inconclusive = no clear call, values can overlap the other calls; inactive = below about 11%;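 note: 0% = DMSO and 100% = no enzyme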
# T cruzi growth-2 – T. cruzi intracellular proliferation inhibitors, confirmation, cell-based, NIH3T3 host, beta-gal parasite, luminescence, cherry-pick | shares compounds with T cruzi growth-1 | T. cruzi beta-gal in NIH3T3, GalScreen luminescence, 90 h | inhibition, % at 8.35 µM | actives 72% (n = 5,600) | AID 651739, 2012;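 active = mean replicate inhibition above about 95% and at least 55% of replicates individually reaching it, limit read from the data; inconclusive = only one of the two criteria is met; inactive = neither criterion is met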
# T cruzi growth-3 – inhibitors of intracellular T. cruzi replication, confirmation, NIH3T3 host cells, beta-gal parasites, cherry-pick, set 2. shares compounds with T cruzi growth-1. T. cruzi beta-gal in NIH3T3, GalScreen luminescence, 90 h. inhibition, % at 2.09 µM. actives 21% (n = 5,600). AID 651740, 2012;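 active = mean inhibition above about 95%, with at least 55% of replicates also reaching it, limit read from the data; inconclusive = meets just one of the two conditions; inactive = meets neither condition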;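 note: plate controls were neutral control median for no effect and positive control median for full effect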
# NIH3T3 tox – cytotoxicity in mouse NIH/3T3 fibroblasts, confirmation, cytotoxicity control for T. cruzi proliferation inhibitor project, cell-based, cherry-pick, single point; shares compounds with T cruzi growth-1; NIH/3T3 viability, CellTiter-Glo ATP luminescence, 90 h; cytotoxicity (signal decrease), % at 8.35 µM; actives 14% (n = 5,600); AID 651742, 2012;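 active = mean signal decrease across replicates above about 35% based on untreated-well scatter, with enough replicates individually passing, limit read from the data; inconclusive = no rule stated though some were filed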;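 note: 0% = median of neutral control wells and 100% = median of positive control wells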
# NIH3T3 tox 2 – NIH/3T3 fibroblast cytotoxicity, confirmation, cytotoxicity control, cell-based, cherry-pick, single point, set 2. inhibition, % at 24.9 µM. shares compounds with T cruzi growth-1. actives 56% (n = 5,600). NIH/3T3 viability, CellTiter-Glo ATP luminescence, 90 h;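 active = mean loss of cell viability signal at or above a set limit, and enough replicates individually reaching it; inconclusive = meets only the mean limit or only the replicate share; inactive = meets neither condition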;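 note: 0% = median of neutral control wells and 100% = median of positive control wells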
# * marks the source's active call; other numbers are inactive results; ? = inconclusive; · = no result given. Only some compounds are listed: those with a hit (about 5.8% of all), similar ones and a draw of the others.
SMILES,Pf Dd2 growth,KDM4C inh,T cruzi growth-1,IDH1 mut inh,T cruzi growth-2,T cruzi growth-3,NIH3T3 tox,NIH3T3 tox 2
COc1ccc(NC(=O)N(C)C[C@@H]2Oc3cc(-c4ccc(C)cc4)ccc3S(=O)(=O)N([C@@H](C)CO)C[C@H]2C)cc1,-93*,0,97*,5,104*,55,-2,23
COCC(=O)Nc1ccc2c(c1)[C@H]1C[C@@H](CC(=O)NCc3ccc(-c4ccccc4)cc3)O[C@@H](CO)[C@H]1O2,-20,-1,36,0,·,·,·,·
C[C@@H]1CCCCO[C@@H](CN(C)S(=O)(=O)c2ccc(Cl)cc2)[C@H](C)CN([C@H](C)CO)C(=O)c2cc(NC(=O)Nc3ccc4c(c3)OCO4)ccc2O1,-72,-1,106*,·,106*,112*,9,-6
C[C@H]1CN([C@@H](C)CO)C(=O)Cc2cc(NC(=O)Cc3ccccc3)ccc2O[C@@H]1CN(C)Cc1ccc2c(c1)OCO2,-44,2,102*,0,108*,21,11,3
CC(C)CC#Cc1ccc2c(c1)O[C@H](CN(C)S(=O)(=O)c1ccc(F)cc1)[C@@H](C)CN([C@H](C)CO)S2(=O)=O,-66,1,·,0,·,·,·,·
Cc1ccc(S(=O)(=O)N(C)C[C@@H]2OCCCC[C@@H](C)Oc3ccc(NC(=O)Cc4ccccc4)cc3C(=O)N([C@@H](C)CO)C[C@H]2C)cc1,-70,1,64,0,·,·,·,·
C/C=C/c1ccc2c(c1)O[C@@H](CN(C)C(=O)Cc1ccncc1)[C@@H](C)CN([C@H](C)CO)S2(=O)=O,-58,-4,-11,0,·,·,·,·
COCC(=O)N1CC[C@@H]2[C@H]1c1cc(-c3cccc(OC)c3)ccc1N(C)[C@H]2CO,-6,3,96*,·,103*,106*,-24,-38
COc1ccc(-c2ccc([C@@H]3[C@H]4CN(C(=O)c5ccc6c(c5)OCO6)CCCCN4[C@H]3CO)cc2)cc1,-46,0,112*,·,101*,82,23,104*
C[C@@H]1CN([C@H](C)CO)C(=O)Cc2cc(NS(=O)(=O)c3ccc(Cl)cc3)ccc2O[C@H]1CN(C)Cc1ccc2c(c1)OCO2,8,0,113*,1,108*,86,14,3
CCCC#Cc1cnc2c(c1)C(=O)N([C@H](C)CO)C[C@@H](C)[C@H](CN(C)Cc1cccnc1)O2,-28,0,7,0,·,·,·,·
COc1ccc2c3c([nH]c2c1)[C@H](CO)N(C(=O)Nc1ccc(F)cc1)CC31CN(Cc2cc(F)ccc2F)C1,-75,-2,·,·,·,·,·,·
CCC(=O)N1CC[C@@H]2[C@@H](CO)N(C)c3ccc(-c4ccccc4)cc3[C@@H]21,13,6,32,·,·,·,·,·
CC(C)(C)[S@@](=O)N1Cc2cc(C(=O)NC3CCC3)nc(-c3cccc(Br)c3)c2[C@H]1CCO,-77,-3,·,·,·,·,·,·
CCCC#Cc1cnc2c(c1)C(=O)N([C@H](C)CO)C[C@H](C)[C@@H](CN(C)Cc1ccccc1F)O2,-31,1,86,-4,·,·,·,·
CN1C(=O)c2cc(NC(=O)c3cnccn3)ccc2OC[C@H]2O[C@@H](CC(=O)N[C@@H]3CCN(Cc4ccccc4)C3)CC[C@H]21,-14,2,107*,·,97*,88,-27,-20
COc1ccc(S(=O)(=O)N(C)C[C@H]2Oc3ccc(NC(=O)Nc4ccccc4)cc3CC(=O)N([C@@H](C)CO)C[C@@H]2C)cc1,-41,0,-23,-4,·,·,·,·
C[C@@H]1CCCCO[C@H](CN(C)Cc2ccncc2)[C@H](C)CN([C@H](C)CO)C(=O)c2cc(NS(=O)(=O)c3ccc(F)cc3)ccc2O1,-50,0,·,·,·,·,·,·
COc1ccc(NC(=O)Nc2ccc3c(c2)C(=O)N([C@H](C)CO)C[C@@H](C)[C@@H](CN(C)C(=O)Nc2ccc(OC)cc2)OCCCC[C@@H](C)O3)cc1,-56,0,·,2,·,·,·,·
C[C@H]1CCCCO[C@@H](CN(C)Cc2ccc3c(c2)OCO3)[C@@H](C)CN([C@@H](C)CO)C(=O)c2cc(NC(=O)Nc3cccc4ccccc34)ccc2O1,?,-3,92,-5,·,·,·,·
COc1ccc(S(=O)(=O)N(C)C[C@H]2OCCCC[C@H](C)Oc3ccc(N(C)C)cc3C(=O)N([C@H](C)CO)C[C@H]2C)cc1,10,-1,12,·,·,·,·,·
CNC(=O)C[C@@H]1CC[C@H]2[C@@H](COC[C@@H](O)CN2Cc2ccccc2F)O1,34,-1,·,·,·,·,·,·
N#C[C@H]1N[C@@H](CO)[C@@H]1c1ccc(C#Cc2ccccc2F)cc1,-8,-1,99*,·,97*,91,0,106*
C[C@@H]1CN([C@H](C)CO)C(=O)c2cc(NC(=O)Cc3cn(C)c4ccccc34)ccc2O[C@@H]1CN(C)Cc1ccc(Cl)c(Cl)c1,-9,0,102*,0,99*,59,16,37*
CC(C)NC(=O)Nc1cccc2c1O[C@H](CN(C)C(=O)Nc1cccc3ccccc13)[C@H](C)CN([C@H](C)CO)C2=O,0,8,31,1,·,·,·,·
C[C@@H]1CN([C@@H](C)CO)C(=O)c2cccc(NC(=O)Nc3ccc(C(F)(F)F)cc3)c2O[C@@H]1CN(C)Cc1ccc(Oc2ccccc2)cc1,-72,·,124*,·,87,111*,60*,105*
COc1ccc(S(=O)(=O)Nc2ccc3c(c2)C(=O)N([C@@H](C)CO)C[C@H](C)[C@@H](CN(C)Cc2ccccc2)OCCCC[C@H](C)O3)cc1,-40,-3,-9,0,·,·,·,·
C[C@@H]1CCCCO[C@H](CN(C)S(=O)(=O)c2ccccc2)[C@H](C)CN([C@H](C)CO)C(=O)c2cc(NC(=O)Nc3cccc4ccccc34)ccc2O1,-71,-3,108*,2,106*,110*,12,?
CCC(=O)N1CCCCN2[C@H](CO)[C@H](c3ccc(/C=C/c4ccccc4)cc3)[C@@H]2C1,20,-4,113*,·,108*,82,48*,45*
Cc1ccc(S(=O)(=O)Nc2ccc3c(c2)C(=O)N([C@H](C)CO)C[C@@H](C)[C@H](CN(C)S(=O)(=O)c2ccc(Cl)cc2)OCCCC[C@H](C)O3)cc1,-69,-2,·,-1,·,·,·,·

# Screens from PubChem BioAssay.
